Screens from PubChem BioAssay.
An excerpt weighted towards active compounds, which were near 3.7% of everything screened.
KCNQ1 block: inhibitors of human KCNQ1 channel, primary screen, cell-based, thallium flux, high-throughput. B-score at 10 µM. CHO-K1 KCNQ1, FluxOR thallium flux fluorescence; hits give high values. AID 2642, 2010. Potassium voltage-gated channel subfamily KQT member 1 (Homo sapiens), P51787. 1.3% of 310,000 active;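 active means compounds whose thallium flux B-score, printed positive for inhibition, exceeds three library SD while starting fluorescence stays within three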;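 further: channel opened by potassium depolarization with thallium stimulus after 20 min compound exposure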
KCNQ1 pot: potentiators or activators of KCNQ1 channel, primary screen, cell-based, thallium flux, high-throughput | CHO-K1 KCNQ1, thallium flux FluxOR fluorescence; hits give high values | B-score at 10 µM | 0.35% of 310,000 active | AID 2648, 2010;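 active means fluorescence ratio B-score, a plate-corrected score, at least three library SD, with initial intensity B-score within 5 SD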
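Doses: Single concentration per compound, DMSO matched to controls | Test system: KCNQ1-transfected CHO-K1 cells | Timing: 90 min dye loading and 20 min compound exposure, both at room temperature | Measured by: Kinetic FluxOR thallium fluorescence, 10-s 1-Hz baseline, 110-s post-stimulus read | Medium: Assay buffer with matched DMSO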
Kir21 block: inhibitors of mouse Kir2.1 inward-rectifier potassium channel | 0.85% of 310,000 active | AID 1672, 2009 | HEK293-Kir2.1, FluxOR thallium flux fluorescence; hits give low values | B-score at 10 µM;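 active means fluorescence ratio B-score at or below minus 3 SD of library scores, with starting-brightness B-score within 2 SD, cut at about -4.2 in these data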;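 further: channel flux triggered by added potassium and thallium sulfate stimulus; B-score of peak minus minimum fluorescence over baseline after thallium stimulus; more negative B-score means stronger Kir2.1 block with less thallium influx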
hERG protect: hERG rescue from dofetilide block, primary screen, cell-based, CHO-hERG, FluxOR thallium flux, dofetilide IC70. AID 1511, 2009. Voltage-gated inwardly rectifying potassium channel KCNH2 (Homo sapiens), Q12809. activation (rescue from dofetilide block), less the hit threshold, % at 10 µM. dofetilide IC70 present. 0.51% of 310,000 active;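 active means activation above the mean of controls blocked by dofetilide plus 5 SD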;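 further: thallium influx through hERG after potassium depolarization seen as dye fluorescence rise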
KCNK9 inh: KCNK9 potassium channel inhibitors, primary screen, HEK293 cells, thallium flux; Potassium channel subfamily K member 9 (Homo sapiens), Q9NPC2; FluxOR thallium flux fluorescence; hits give low values; B-score at 10 µM; 1.2% of 310,000 active;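 active means ratio B-score over 3 SD below the library mean, with starting fluorescence within 5 SD of its mean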;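 further: negative B-score means less thallium flux so channel inhibition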
Target sequence (Q9NPC2 whole entry, looked up): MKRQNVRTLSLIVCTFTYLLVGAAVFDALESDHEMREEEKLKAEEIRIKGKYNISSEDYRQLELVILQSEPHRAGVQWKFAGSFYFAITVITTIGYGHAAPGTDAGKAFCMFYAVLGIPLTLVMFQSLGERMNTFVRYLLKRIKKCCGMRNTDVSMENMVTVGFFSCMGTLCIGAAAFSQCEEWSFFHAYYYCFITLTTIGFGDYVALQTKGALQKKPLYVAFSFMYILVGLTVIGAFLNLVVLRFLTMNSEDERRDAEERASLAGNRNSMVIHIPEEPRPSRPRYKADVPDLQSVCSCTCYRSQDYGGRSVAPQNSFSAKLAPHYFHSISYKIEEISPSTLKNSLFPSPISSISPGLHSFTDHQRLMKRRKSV
KCNK3 inh: human KCNK3 channel inhibitors, primary screen, CHO cells, FluxOR thallium flux, B-score | Potassium channel subfamily K member 3 (Homo sapiens), O14649 | FluxOR fluorescence; hits give low values | B-score at 10 µM | 0.84% of 340,000 active;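 active means B-score under library mean minus 4 SD, starting fluorescence ratio at most library mean plus 5 SD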;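 further: more negative B-score means stronger inhibition of thallium flux through KCNK3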
* = called active by the depositor.

`Cc1ccc(OCC(O)CN2CCc3ccccc3C2)c(C)c1` (stereo not drawn) gave KCNQ1 block inactive, KCNQ1 pot inactive, Kir21 block -7.9*, hERG protect -8, KCNK9 inh inactive and KCNK3 inh inactive.
N#Cc1c(-c2ccccc2Cl)cc(-c2ccccc2)nc1Br was read as KCNQ1 block 9*, KCNQ1 pot inactive, Kir21 block 2, hERG protect -16, KCNK9 inh inactive and KCNK3 inh inactive.
CC1CCc2c(sc3[nH]c(=S)n(C)c(=O)c23)C1 (stereo not drawn) was read as KCNQ1 block inactive, KCNQ1 pot 74*, Kir21 block 0.02, hERG protect 52*, KCNK9 inh inactive and KCNK3 inh inactive.
For O=C(Nc1ccc(NC(=O)c2cccs2)cc1)c1cccs1 the results were KCNQ1 block inactive, KCNQ1 pot inactive, Kir21 block 1.1, hERG protect -5, KCNK9 inh inactive and KCNK3 inh inactive.
For Cc1cc(C)c2nc(N3CCC(C(=O)NCCCN4CC(C)CC(C)C4)CC3)sc2c1 (stereo not drawn) the results were KCNQ1 block inactive, KCNQ1 pot inactive, Kir21 block -6.8*, hERG protect -15, KCNK9 inh inactive and KCNK3 inh inactive.
For COc1ccc(S(=O)(=O)N2CCN(C(=O)c3ccc(=O)[nH]n3)CC2)cc1OC the results were KCNK3 inh inactive.
Screening N#C/C(=C(/O)c1ccc(-c2cccc([N+](=O)[O-])c2)o1)c1nc2ccccc2s1 returned KCNQ1 block 7*, KCNQ1 pot inactive, Kir21 block 1.8, hERG protect -11, KCNK9 inh inactive and KCNK3 inh inactive.
Cc1cc(N)ccc1N1CCCC1 was read as KCNQ1 block 7*, KCNQ1 pot inactive, Kir21 block 1.1, hERG protect -8, KCNK9 inh inactive and KCNK3 inh inactive.
`COC(=O)c1c(C)nc(C)c(C(=O)OC)c1-c1cccs1` gave KCNQ1 block inactive, KCNQ1 pot inactive, Kir21 block -0.7, hERG protect 8.1*, KCNK9 inh inactive and KCNK3 inh inactive.
COc1ccc(NS(=O)(=O)c2cc(NC(=O)CCc3ccc(OC)c(OC)c3)ccc2N2CCOCC2)cc1 was read as KCNK3 inh inactive.
For C[C@H](NC(=O)C1CCN(S(=O)(=O)c2ccccc2)CC1)C(=O)NCc1ccc(Cl)cc1Cl the results were KCNQ1 block inactive, KCNQ1 pot inactive, Kir21 block -0.58, hERG protect -8, KCNK9 inh inactive and KCNK3 inh inactive.
Screening Cc1cc(=O)oc2cc(OCC(=O)OCC(=O)Nc3c(C)n(C)n(-c4ccccc4)c3=O)ccc12 returned KCNQ1 block inactive, KCNQ1 pot inactive, Kir21 block -0.94, hERG protect -7, KCNK9 inh inactive and KCNK3 inh inactive.
Screening Fc1ccc(OCCCCN2CCOCC2)cc1 returned KCNQ1 block inactive, KCNQ1 pot inactive, Kir21 block 0.07, hERG protect -10, KCNK9 inh inactive and KCNK3 inh inactive.
Cc1ccc(CNC(=O)C2CCCN(S(=O)(=O)c3ccc(F)cc3)C2)cc1 (stereo not drawn) was read as KCNQ1 block inactive, KCNQ1 pot inactive, Kir21 block 0.77, hERG protect -1, KCNK9 inh inactive and KCNK3 inh inactive.
For COc1ccc(C2=CN(Cc3ccccc3)CCC2=O)cc1 the results were KCNK3 inh inactive.
`Cc1cc(C(=O)Nc2cc(S(C)(=O)=O)ccc2Cl)c(C)o1` gave KCNK3 inh inactive.
O=C1CCC(/C=C/c2ccccc2)=NN1Cc1ccccc1 was read as KCNQ1 block inactive, KCNQ1 pot inactive, Kir21 block 0.26, hERG protect -8, KCNK9 inh inactive and KCNK3 inh inactive.
CCN1CCN(C(=O)CCn2c(=O)c3cccn3c3cccnc32)CC1 was read as KCNQ1 block inactive, KCNQ1 pot inactive, Kir21 block -0.99, hERG protect -3, KCNK9 inh inactive and KCNK3 inh inactive.
N#CC1=C(N)NC(SCC(=O)Nc2ccccc2)=C(C#N)C12CCCC2 was read as KCNQ1 block 10*, KCNQ1 pot inactive, Kir21 block 1.1, hERG protect -15, KCNK9 inh inactive and KCNK3 inh inactive.
Screening Cc1cc(C)cc(CSCC(=O)NN=C2CCCCCC2)c1 returned KCNQ1 block inactive, KCNQ1 pot inactive, Kir21 block -10*, hERG protect -10, KCNK9 inh inactive and KCNK3 inh inactive.
CN=C(Nc1cc(Cl)ccc1Cl)SC1CC(=O)N(c2ccc(C(=O)OC)cc2)C1=O (stereo not drawn) was read as KCNQ1 block inactive, KCNQ1 pot inactive, Kir21 block -1.2, hERG protect -12, KCNK9 inh -8* and KCNK3 inh inactive.
Screening CN(CCc1cnn(C)c1)Cc1nc(Cc2ccccc2)no1 returned KCNQ1 block inactive, KCNQ1 pot inactive, Kir21 block -0.4, hERG protect -11, KCNK9 inh inactive and KCNK3 inh inactive.
COc1ccc(/C=N\NC(=O)c2ccccc2OC)cc1COc1ccccc1C was read as KCNQ1 block inactive, KCNQ1 pot inactive, Kir21 block 1.8, hERG protect -10, KCNK9 inh inactive and KCNK3 inh inactive.
`CC(C)c1ccc(NC(=O)C(c2ccccc2)N(Cc2ccco2)C(=O)CC2NC(=O)NC2=O)cc1` (stereo not drawn) gave KCNQ1 block 8*, KCNQ1 pot inactive, Kir21 block 0.28, hERG protect -10, KCNK9 inh inactive and KCNK3 inh inactive.
